Screening data from PubChem.
Rows were chosen to be rich in hits. Some 4.9% of all compounds tested hit in one or more screens of this group.
STAT1 activator: STAT1 signaling activation; NIH 3T3 STAT1-luciferase reporter, IFN-gamma, luminescence; 100% = IFN-gamma alone, no compound; activation (% of control), % at 5.5 µM; 2.6% of 200,000 active;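 active means activation above the screen-wide mean activation plus 3 SD, cut at about 130% in these data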
NF-kB neuron act: NF-kB expression increase, human neuronal cells; fold change at 12.5 µM; AID 1239; 1.6% of 190,000 active; NF-kB reporter expression; active compounds read high; in the data active means fold change above about 3.3
STAT1 inh-1: reduces IFN-gamma driven STAT1 reporter signal | NIH 3T3 STAT1-luciferase reporter, luminescence | inhibition, % at 5.5 µM | 0.35% of 200,000 active;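 active means inhibition above a set limit, the mean inhibition across all tested compounds plus 3 SD, cut at about 34% in these data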
STAT3 blocker: reduces IL-6 driven STAT3 reporter signal. inhibition, % at 5.5 µM. U3A cells, IL-6 STAT3-luciferase reporter, luminescence; host cell line lacks STAT1. 0.89% of 190,000 active;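 active means inhibition above the mean inhibition across all screened compounds plus 3 SD, cut at about 44% in these data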
APP 5'UTR act: activates APP 5'UTR luciferase reporter | SH-SY5Y APP 5'UTR luciferase reporter, luminescence; zero percent = DMSO vehicle wells | activation, % at 2 µM | 1% of 190,000 active;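 active means activation above a set limit, based on mean plus 3 SD of controls, cut at about 140% in these data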
STAT3 act: STAT3 signaling activation; activation (% of control), % at 5.6 µM; 0.91% of 190,000 active; U3A cells, IL-6 STAT3-luciferase reporter, luminescence; 100% = signal with IL-6 EC80 alone;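 active means activation above the screen-wide mean of compound activation plus 3 SD, cut at about 130% in these data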
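Test system: STAT3-luciferase reporter U3A cells; Detection: reporter luminescence signal; Times: 1 h compound pre-exposure, 6 h IL-6 stimulation, 37 °C; Benchmarks: IL-6-only high control; Also added: IL-6 stimulus at 33 ng/mL final.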
STAT1 inh-2: confirmation of STAT1 signaling inhibitors; shares compounds with STAT1 inh-1; NIH 3T3 STAT1-luciferase reporter, IFN-gamma, luminescence; inhibition, % at 5.5 µM; 55% of 200 active; AID 1263;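 active means triplicate mean inhibition exceeding the hit cutoff computed for the primary STAT1 screen, cut at about 35% in these data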
NFkB inh STAT1ct: counter-screen for STAT1 inhibitors: NF-kappaB inhibition | 30% of 200 active | HEK293T NF-kB luciferase reporter, TNF-alpha induced, luminescence | inhibition, % at 5.7 µM | shares compounds with STAT1 inh-1 | AID 1303;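 active means inhibition above the mean of solvent-only control wells plus 3 SD of those wells, cut at about 15% in these data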
STAT3 inh 2: counter-screen for STAT1 inhibitors: STAT3 inhibition. shares compounds with STAT1 inh-1. U3A cells, IL-6 STAT3 luciferase reporter, luminescence; cells lacking STAT1. inhibition, % at 5.7 µM. 20% of 200 active;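 active means inhibition above the mean of solvent-only control wells plus 3 SD, set per campaign, cut at about 25% in these data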
Hits are given with their value; n = inactive; x = not tested or not shown.

SMILES	STAT1 activator	NF-kB neuron act	STAT1 inh-1	STAT3 blocker	APP 5'UTR act	STAT3 act	STAT1 inh-2	NFkB inh STAT1ct	STAT3 inh 2
N/C(=N\OC(=O)CSc1ccccc1)c1ccc([N+](=O)[O-])cc1	n	n	n	n	n	n	x	x	x
CCCS(=O)(=O)c1nnnn1-c1cccc(OC)c1	n	n	45.6	n	n	n	51.5	23.6	n
CCOC(=O)N1CCN(C(=O)/C=C/c2c(C)nn(-c3ccc(F)cc3)c2Cl)CC1	n	n	62	n	n	n	40	n	n
OCCC1CN(Cc2cccn2-c2ccccn2)CCN1Cc1ccccc1 (stereo not drawn)	n	n	n	n	n	n	x	x	x
CCOC(=O)C1(CCCc2ccccc2)CCN(C2CCN(C(C)=O)CC2)CC1	n	n	n	n	n	n	x	x	x
Nc1ncnc(Nc2ccc(F)cc2)n1	n	n	n	n	n	n	x	x	x
CCc1ccc(/C=C2\CN(CC)Cc3c2nc2ccccc2c3C(=O)O)cc1	n	n	n	n	n	n	x	x	x
COc1cc(C(=O)OCC(=O)Nc2sccc2C(N)=O)cc(OC)c1OC	n	n	42.4	n	n	n	n	n	n
Cc1cc(=O)n(C(NC(=O)c2ccccc2)C(=O)c2ccccc2)cn1 (stereo not drawn)	n	n	41.7	n	n	n	45.8	n	n
COc1ccc(Oc2nnnn2-c2ccccc2)cc1	n	n	n	n	n	n	x	x	x
Nc1nonc1C(=O)N/N=C/c1ccncc1	n	n	n	n	n	n	x	x	x
O=C(c1ccc2c(c1)N(Cc1ccccc1)C(=O)c1ccccc1S2)N1CCCC1	n	n	52	n	n	n	45	n	n
CC1CCc2nc(NC(=O)CCSc3ccccc3)sc2C1 (stereo not drawn)	n	n	n	n	n	n	x	x	x
CC(C)CN=C(NS(=O)(=O)c1ccccc1)C(Cl)(Cl)Cl	n	n	n	n	n	n	x	x	x
Cc1nc(N)nc(N)c1/C=C/C(C)(C)c1ccc(Cl)cc1	n	n	38	n	n	n	38	28	40
O=C(c1ccco1)N1CCN(c2ncnc3c2[nH]c2ccc(Br)cc23)CC1	n	n	37	n	n	n	37	n	n
CCCn1nc(C(=O)OCC(=O)c2c(N)n(C)c(=O)n(C)c2=O)c2ccccc2c1=O	n	n	49	n	n	n	n	n	n
CCc1c(C)nc(SCC(N)=O)c(C#N)c1C	n	n	n	n	x	n	x	x	x
COc1ccc(-c2[nH]ncc2CN(C)Cc2nonc2C)c(OC)c1	n	n	n	n	n	n	x	x	x
Cn1nnnc1Sc1ncnc2scc(-c3ccc(F)cc3)c12	n	n	37.5	n	n	n	50.0	n	n
COc1ccc(-c2cc(C(=O)NCC3CCCO3)c3ccccc3n2)cc1 (stereo not drawn)	n	n	n	n	n	n	x	x	x
Nc1ccc(-c2nc3c(Cl)cc(N)cc3[nH]2)cc1	n	n	41	n	n	n	n	35	28
CCc1ccc(NC(=O)c2ccccc2NC(=O)C2CCCO2)cc1 (stereo not drawn)	n	n	n	n	n	n	x	x	x
CCOC(=O)N1CCC(N2C(=O)c3ccccc3C2Nc2cccnc2)CC1 (stereo not drawn)	n	n	34	n	n	n	n	n	n
CCOC(=O)c1oc2cccc(OCC(O)CNC(C)C)c2c1C (stereo not drawn)	n	n	n	n	n	n	x	x	x
CCOC(=O)C(=CNc1cc(C)nn1-c1ccccc1)C(=O)OCC	n	n	52.4	n	n	n	46.1	n	n
Cn1nnnc1Sc1ncnc2scc(-c3ccccc3)c12	n	n	43.9	n	n	n	49.4	n	n
COc1cc(/C=N/Nc2ccc(C(=O)O)cc2)ccc1O	n	n	n	n	n	n	x	x	x
